These results are taken from ChEMBL document CHEMBL1152541, “Staurosporine tethered peptide ligands that target cAMP-dependent protein kinase (PKA): optimization and selectivity profiling” (Bioorg Med Chem, 2009).

For assay [1], the target named is Phosphatidylinositol 4,5-bisphosphate 3-kinase catalytic subunit gamma isoform (Homo sapiens) (UniProt P48736). Put plainly: Ratio of staurosporine to compound binding affinity to PI3Kgamma in presence of DTT.
In assay [2] the target is Insulin receptor (Homo sapiens) (UniProt P06213). The experiment in a line: Binding affinity to human INSR at 500 nM by cell-based competition binding assay relative to control in presence of DTT. In short, it runs like this:
(§1)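 Competition binding screen (Ambit) across a panel of 90 kinases, scoring test ligand displacement of each kinase's binding relative to control. The screen ran under reducing conditions with 7.5 mM DTT.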

The target of assay [3] is Mitogen-activated protein kinase 9 (Homo sapiens) (UniProt P45984). The experiment in a line: Binding affinity to human JNK2 at 500 nM by cell-based competition binding assay relative to control in presence of DTT. A digest of the protocol:
as §1

For assay [4], the target named is Mast/stem cell growth factor receptor Kit (Homo sapiens) (UniProt P10721). The experiment in a line: Binding affinity to human KIT at 500 nM by cell-based competition binding assay relative to control in presence of DTT. In short, it runs like this: as §1
The target of assay [5] is T1, 3-phosphoinositide-dependent protein kinase 1 (Homo sapiens) (UniProt O15530).
T1 sequence (whole entry): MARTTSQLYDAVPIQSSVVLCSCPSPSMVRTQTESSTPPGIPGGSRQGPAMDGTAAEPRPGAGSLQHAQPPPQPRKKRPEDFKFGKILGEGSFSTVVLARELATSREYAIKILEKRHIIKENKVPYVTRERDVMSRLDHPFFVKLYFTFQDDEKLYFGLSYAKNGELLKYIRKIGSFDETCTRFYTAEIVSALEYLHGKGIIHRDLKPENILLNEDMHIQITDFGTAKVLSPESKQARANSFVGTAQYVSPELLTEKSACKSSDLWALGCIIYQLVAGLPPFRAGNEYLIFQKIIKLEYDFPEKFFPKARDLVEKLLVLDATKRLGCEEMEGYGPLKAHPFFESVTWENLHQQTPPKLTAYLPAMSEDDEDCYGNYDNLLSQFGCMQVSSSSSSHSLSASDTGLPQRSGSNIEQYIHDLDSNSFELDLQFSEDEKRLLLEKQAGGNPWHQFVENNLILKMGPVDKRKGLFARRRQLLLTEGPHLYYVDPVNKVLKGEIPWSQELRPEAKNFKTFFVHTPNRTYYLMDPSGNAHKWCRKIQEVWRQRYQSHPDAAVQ
Put plainly: Binding affinity to human PDPK1 at 200 nM by cell-based competition binding assay relative to control in presence of DTT.

The target of assay [6] is Atypical kinase COQ8A, mitochondrial (Homo sapiens) (UniProt Q8NI60). The experiment in a line: Binding affinity to human ADCK3 at 200 nM by cell-based competition binding assay relative to control in presence of DTT. A digest of the protocol: (§2)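 Kinase binding profiling ran on a commercial (Ambit) competitive binding screen against a panel of 90 kinases. The screen used reducing conditions with 7.5 mM DTT. To withstand the DTT, the bivalent ligand was tested as its amide isostere, with the disulfide replaced. A staurosporine derivative carrying a 3 β-alanine linker was run as the reference compound.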

In assay [7] the target is RAF proto-oncogene serine/threonine-protein kinase (Homo sapiens) (UniProt P04049). Put plainly: Binding affinity to human RAF1 at 200 nM by cell-based competition binding assay relative to control in presence of DTT.
Chain of RAF proto-oncogene serine/threonine-protein kinase (Homo sapiens) (P04049 whole entry): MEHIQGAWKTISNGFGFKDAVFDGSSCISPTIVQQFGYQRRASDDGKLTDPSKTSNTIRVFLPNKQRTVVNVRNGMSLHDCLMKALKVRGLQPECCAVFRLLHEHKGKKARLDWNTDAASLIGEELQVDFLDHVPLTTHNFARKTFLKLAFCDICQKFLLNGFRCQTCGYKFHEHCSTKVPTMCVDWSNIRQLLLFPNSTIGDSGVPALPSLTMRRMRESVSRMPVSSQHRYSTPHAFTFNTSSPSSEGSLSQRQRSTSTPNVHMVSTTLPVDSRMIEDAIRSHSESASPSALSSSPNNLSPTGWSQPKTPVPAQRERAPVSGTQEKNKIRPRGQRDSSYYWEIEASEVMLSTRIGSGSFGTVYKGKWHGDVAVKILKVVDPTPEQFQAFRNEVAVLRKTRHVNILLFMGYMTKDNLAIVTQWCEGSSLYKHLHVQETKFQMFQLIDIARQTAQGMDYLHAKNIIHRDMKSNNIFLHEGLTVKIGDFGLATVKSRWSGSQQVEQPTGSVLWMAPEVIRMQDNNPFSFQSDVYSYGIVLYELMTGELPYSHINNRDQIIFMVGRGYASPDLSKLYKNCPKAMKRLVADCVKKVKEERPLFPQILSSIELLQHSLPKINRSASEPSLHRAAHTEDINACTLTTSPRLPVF
The target of assay [8] is Proto-oncogene tyrosine-protein kinase Src (Homo sapiens) (UniProt P12931). Put plainly: Binding affinity to human SRC at 200 nM by cell-based competition binding assay relative to control in presence of DTT.
Assay [9] deals with T2, Testis-specific serine/threonine-protein kinase 1 (Homo sapiens) (UniProt Q9BXA7).
T2 sequence (whole entry): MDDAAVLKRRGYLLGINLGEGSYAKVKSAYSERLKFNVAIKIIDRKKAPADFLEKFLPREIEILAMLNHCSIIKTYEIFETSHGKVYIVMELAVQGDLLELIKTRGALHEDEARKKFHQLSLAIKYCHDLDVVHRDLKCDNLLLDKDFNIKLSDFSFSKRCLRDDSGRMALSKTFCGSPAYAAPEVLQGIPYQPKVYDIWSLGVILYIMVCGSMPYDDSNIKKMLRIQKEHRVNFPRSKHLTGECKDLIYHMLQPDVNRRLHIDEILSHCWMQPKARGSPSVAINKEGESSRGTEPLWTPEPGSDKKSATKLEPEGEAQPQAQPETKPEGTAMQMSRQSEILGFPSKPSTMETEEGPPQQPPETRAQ
Put plainly: Binding affinity to human TSSK1 at 200 nM by cell-based competition binding assay relative to control in presence of DTT.

In assay [10] the target is T3, Aurora kinase A (Homo sapiens) (UniProt O14965).
T3 sequence (whole entry): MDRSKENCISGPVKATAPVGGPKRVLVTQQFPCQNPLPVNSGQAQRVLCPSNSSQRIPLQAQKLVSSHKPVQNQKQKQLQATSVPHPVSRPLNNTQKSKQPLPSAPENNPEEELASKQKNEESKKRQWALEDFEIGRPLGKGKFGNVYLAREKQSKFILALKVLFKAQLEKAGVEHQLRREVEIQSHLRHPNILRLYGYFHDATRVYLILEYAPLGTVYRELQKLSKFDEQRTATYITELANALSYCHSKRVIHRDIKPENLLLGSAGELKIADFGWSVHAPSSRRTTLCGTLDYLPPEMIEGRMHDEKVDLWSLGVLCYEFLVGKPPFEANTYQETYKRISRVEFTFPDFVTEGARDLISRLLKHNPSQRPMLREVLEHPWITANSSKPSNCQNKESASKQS
The experiment in a line: Binding affinity to human aurora kinase A at 50 nM by cell-based competition binding assay relative to control in presence of DTT.

Assay [11] concerns the target Cyclin-dependent kinase 7 (Homo sapiens) (UniProt P50613). Put plainly: Binding affinity to human CDK7 at 50 nM by cell-based competition binding assay relative to control in presence of DTT. In short, it runs like this: as §2
Assay [12] deals with Dual specificity mitogen-activated protein kinase kinase 1 (Homo sapiens) (UniProt Q02750). Put plainly: Binding affinity to human MEK1 at 50 nM by cell-based competition binding assay relative to control in presence of DTT. In short, it runs like this:
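Kinase binding profile from a commercial panel of 90 kinases, run as a competitive binding assay. The panel was screened under reducing conditions of 7.5 mM DTT. Signal was compared with the untreated control.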

Assay [13] concerns the target Mitogen-activated protein kinase kinase kinase 9 (Homo sapiens) (UniProt P80192). The experiment in a line: Binding affinity to human MLK1 at 50 nM by cell-based competition binding assay relative to control in presence of DTT.
Assay [14] deals with Receptor tyrosine-protein kinase erbB-2 (Homo sapiens) (UniProt P04626). Put plainly: Binding affinity to human ERBB2 at 50 nM by cell-based competition binding assay relative to control in presence of DTT. A digest of the protocol:
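Commercial (Ambit) competitive kinase-binding panel of 90 kinases measured the binding profile. Run under reducing conditions of 7.5 mM DTT. Binding is expressed relative to control.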

The target in assay [15] is Insulin-like growth factor 1 receptor (Homo sapiens) (UniProt P08069). The experiment in a line: Binding affinity to human IGF1R at 50 nM by cell-based competition binding assay relative to control in presence of DTT. In short, it runs like this: as §1
The target in assay [16] is Insulin receptor (Homo sapiens) (UniProt P06213). The experiment in a line: Binding affinity to human INSR at 50 nM by cell-based competition binding assay relative to control in presence of DTT. A digest of the protocol: as §1
Chain of Insulin receptor (Homo sapiens) (P06213 28-758 limits assumed): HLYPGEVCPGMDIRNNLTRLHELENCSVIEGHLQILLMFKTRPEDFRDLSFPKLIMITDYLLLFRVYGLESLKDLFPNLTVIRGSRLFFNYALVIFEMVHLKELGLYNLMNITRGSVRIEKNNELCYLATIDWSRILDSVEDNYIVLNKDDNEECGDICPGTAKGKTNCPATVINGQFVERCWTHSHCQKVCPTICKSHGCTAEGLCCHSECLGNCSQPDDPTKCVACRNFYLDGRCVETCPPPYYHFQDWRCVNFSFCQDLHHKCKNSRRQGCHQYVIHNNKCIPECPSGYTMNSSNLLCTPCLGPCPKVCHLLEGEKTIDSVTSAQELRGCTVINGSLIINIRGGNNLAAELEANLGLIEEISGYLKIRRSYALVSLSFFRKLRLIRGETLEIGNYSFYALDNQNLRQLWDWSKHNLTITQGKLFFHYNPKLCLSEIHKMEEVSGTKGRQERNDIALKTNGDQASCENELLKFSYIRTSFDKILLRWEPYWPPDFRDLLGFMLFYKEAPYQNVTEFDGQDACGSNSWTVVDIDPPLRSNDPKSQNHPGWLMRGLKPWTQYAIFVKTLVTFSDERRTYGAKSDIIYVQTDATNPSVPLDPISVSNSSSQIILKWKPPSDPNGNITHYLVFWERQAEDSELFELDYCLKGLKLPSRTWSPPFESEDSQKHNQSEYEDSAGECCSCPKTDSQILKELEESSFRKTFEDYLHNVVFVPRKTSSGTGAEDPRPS
Chain of Insulin receptor (Homo sapiens) (P06213 763-1382 limits assumed): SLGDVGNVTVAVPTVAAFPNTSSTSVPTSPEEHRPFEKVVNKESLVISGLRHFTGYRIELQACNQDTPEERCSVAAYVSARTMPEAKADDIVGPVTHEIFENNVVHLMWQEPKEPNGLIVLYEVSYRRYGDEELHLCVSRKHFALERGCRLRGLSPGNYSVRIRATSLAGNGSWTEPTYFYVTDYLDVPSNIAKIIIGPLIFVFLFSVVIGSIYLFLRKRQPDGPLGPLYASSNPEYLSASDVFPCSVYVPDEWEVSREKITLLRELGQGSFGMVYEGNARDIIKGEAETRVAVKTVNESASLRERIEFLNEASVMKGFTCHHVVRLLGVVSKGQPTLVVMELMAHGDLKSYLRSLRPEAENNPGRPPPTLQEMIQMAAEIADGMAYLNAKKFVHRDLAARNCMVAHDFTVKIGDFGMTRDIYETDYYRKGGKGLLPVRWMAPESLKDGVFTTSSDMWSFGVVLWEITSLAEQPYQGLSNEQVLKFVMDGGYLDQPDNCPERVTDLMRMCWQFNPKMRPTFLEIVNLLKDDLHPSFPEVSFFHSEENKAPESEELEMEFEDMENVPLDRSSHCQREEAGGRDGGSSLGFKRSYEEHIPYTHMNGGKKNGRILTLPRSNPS

*1 amine or outer side, *2 acyl side, *3 side chain or, on linkers, in order; H or OH if unused. Where a SMILES comes first, the peptide text is derived from it. Bridges are numbered along the chain shown (N, C = ends). [ ]: non-standard residue; d: D form. The star is where a group is joined. Staurosporine = CO[C@@H]1[C@H](N(C)*)C[C@H]2O[C@]1(C)n1c3ccccc3c3c4c(c5c6ccccc6n2c5c31)C(=O)NC4; Suc = O=C(CCC(=O)[*:2])[*:1]; Dap = NC[C@H](N)C(=O)O; βAla = NCCC(=O)O

Chain of Dual specificity mitogen-activated protein kinase kinase 1 (Homo sapiens) (Q02750 whole entry): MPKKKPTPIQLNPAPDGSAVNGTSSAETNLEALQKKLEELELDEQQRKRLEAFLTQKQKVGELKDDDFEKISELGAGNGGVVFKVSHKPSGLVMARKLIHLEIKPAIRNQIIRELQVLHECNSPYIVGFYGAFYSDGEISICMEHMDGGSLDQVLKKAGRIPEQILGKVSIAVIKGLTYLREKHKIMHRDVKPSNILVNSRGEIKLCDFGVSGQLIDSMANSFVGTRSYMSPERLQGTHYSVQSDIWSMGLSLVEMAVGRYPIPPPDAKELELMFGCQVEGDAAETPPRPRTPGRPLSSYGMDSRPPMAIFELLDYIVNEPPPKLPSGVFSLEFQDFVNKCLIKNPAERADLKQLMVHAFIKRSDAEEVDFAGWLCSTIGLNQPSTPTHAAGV
Chain of Phosphatidylinositol 4,5-bisphosphate 3-kinase catalytic subunit gamma isoform (Homo sapiens) (P48736 whole entry, looked up, canonical isoform): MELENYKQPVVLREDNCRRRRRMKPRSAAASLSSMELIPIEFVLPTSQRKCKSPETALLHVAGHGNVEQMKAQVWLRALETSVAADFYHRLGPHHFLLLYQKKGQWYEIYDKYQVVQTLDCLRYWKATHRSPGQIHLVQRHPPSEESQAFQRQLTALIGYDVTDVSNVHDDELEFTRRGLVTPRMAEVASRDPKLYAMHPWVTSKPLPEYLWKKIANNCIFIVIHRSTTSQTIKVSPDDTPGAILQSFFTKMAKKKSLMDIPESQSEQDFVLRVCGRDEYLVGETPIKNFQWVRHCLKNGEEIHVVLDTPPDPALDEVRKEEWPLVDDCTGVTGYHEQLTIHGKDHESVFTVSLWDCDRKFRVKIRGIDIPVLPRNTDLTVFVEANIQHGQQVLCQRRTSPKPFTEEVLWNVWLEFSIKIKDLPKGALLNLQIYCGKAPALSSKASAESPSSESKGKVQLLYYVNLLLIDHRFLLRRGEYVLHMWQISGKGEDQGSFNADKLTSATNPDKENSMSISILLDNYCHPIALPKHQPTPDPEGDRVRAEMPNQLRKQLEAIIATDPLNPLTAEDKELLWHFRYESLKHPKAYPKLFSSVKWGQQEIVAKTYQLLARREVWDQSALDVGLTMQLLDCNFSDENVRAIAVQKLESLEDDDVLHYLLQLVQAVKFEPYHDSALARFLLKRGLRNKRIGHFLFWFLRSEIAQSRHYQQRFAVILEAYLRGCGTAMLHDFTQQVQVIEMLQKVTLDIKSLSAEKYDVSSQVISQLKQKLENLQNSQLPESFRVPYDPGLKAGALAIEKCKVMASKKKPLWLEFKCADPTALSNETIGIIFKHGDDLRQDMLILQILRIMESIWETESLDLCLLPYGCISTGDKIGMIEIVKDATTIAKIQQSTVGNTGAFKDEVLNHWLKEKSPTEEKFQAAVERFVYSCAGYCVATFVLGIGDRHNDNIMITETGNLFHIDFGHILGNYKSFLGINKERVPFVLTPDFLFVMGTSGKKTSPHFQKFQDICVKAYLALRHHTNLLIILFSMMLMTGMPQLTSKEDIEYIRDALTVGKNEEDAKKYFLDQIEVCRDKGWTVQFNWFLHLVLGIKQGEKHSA
Chain of Mitogen-activated protein kinase kinase kinase 9 (Homo sapiens) (P80192 whole entry, looked up): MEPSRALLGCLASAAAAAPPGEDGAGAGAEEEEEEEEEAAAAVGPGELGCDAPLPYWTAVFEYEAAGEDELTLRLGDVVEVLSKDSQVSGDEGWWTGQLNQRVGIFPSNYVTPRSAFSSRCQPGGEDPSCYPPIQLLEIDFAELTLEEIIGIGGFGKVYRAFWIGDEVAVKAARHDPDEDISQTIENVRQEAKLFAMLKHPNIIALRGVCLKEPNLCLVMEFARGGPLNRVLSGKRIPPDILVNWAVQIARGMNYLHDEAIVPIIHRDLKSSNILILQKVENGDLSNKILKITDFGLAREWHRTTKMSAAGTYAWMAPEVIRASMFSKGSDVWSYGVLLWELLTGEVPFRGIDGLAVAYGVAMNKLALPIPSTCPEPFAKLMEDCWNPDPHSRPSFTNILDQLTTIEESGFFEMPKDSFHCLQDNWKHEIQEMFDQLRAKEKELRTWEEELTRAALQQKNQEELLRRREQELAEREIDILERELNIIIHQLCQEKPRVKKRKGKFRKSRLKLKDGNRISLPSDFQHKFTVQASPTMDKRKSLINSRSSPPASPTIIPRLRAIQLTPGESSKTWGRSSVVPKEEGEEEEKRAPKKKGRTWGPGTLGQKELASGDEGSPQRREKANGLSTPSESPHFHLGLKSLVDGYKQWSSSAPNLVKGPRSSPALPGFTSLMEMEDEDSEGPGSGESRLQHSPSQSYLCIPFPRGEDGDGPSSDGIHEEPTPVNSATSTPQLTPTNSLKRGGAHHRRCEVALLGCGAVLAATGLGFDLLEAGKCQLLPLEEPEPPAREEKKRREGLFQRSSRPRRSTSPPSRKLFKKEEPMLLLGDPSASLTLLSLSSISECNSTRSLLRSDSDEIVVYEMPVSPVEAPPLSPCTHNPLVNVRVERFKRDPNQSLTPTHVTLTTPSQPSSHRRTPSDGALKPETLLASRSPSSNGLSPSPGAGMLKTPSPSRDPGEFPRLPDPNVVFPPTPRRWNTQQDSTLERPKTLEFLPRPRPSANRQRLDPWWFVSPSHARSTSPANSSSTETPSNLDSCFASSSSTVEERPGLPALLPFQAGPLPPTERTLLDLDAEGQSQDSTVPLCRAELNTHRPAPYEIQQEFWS
Chain of Mitogen-activated protein kinase 9 (Homo sapiens) (P45984 whole entry, looked up): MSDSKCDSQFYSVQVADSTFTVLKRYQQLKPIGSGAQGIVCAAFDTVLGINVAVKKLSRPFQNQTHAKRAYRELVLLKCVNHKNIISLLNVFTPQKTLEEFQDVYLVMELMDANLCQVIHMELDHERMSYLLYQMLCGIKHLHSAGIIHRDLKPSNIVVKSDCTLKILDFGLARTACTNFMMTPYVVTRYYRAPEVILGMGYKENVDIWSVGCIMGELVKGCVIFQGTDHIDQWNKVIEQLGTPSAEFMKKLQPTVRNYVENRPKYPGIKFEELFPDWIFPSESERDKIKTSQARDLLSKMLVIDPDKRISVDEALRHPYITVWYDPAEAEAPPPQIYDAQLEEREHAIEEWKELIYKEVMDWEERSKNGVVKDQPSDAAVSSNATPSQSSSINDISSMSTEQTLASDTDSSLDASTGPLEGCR

`CO[C@@H]1[C@H](N(C)C(=O)CCC(=O)NCCC(=O)NCCC(=O)NCCC(N)=O)C[C@H]2O[C@]1(C)n1c3ccccc3c3c4c(c5c6ccccc6n2c5c31)C(=O)NC4`: the Selectivity ratio in assay [1] turned out to be 6. Besides, the Activity was 55% in assay [2], 87% in assay [3] and 7.4% in [4].
In the case of `CO[C@@H]1[C@H](N(C)C(=O)CCC(=O)NCCC(=O)NCCC(=O)NCCC(=O)NCCC(=O)NCCC(=O)NCCC(=O)NCCC(=O)N[C@H]2CSSC[C@@H](C(=O)NCC(N)=O)NC(=O)CNC(=O)[C@H](Cc3ccccc3)NC(=O)[C@H](C(C)C)NC(=O)[C@H](CCCNC(=N)N)NC(=O)[C@H](Cc3ccccc3)NC(=O)[C@H](C(C)C)NC2=O)C[C@H]2O[C@]1(C)n1c3ccccc3c3c4c(c5c6ccccc6n2c5c31)C(=O)NC4` ({Staurosporine-Suc-βAla-βAla-βAla-βAla-βAla-βAla-βAla}-CVFRVFGCG-NH2; disulfide 1-8), the Activity in assay [5] amounted to 16%; in assay [6], 96%; in [7], 89%; in [8] it was 100%; in [9], 17%.
Take `CO[C@@H]1[C@H](N(C)C(=O)CCC(=O)NCCC(=O)NCCC(=O)NCCC(=O)NCCC(=O)NCCC(=O)NCCC(=O)NCCC(=O)N[C@H]2CNC(=O)C[C@@H](C(N)=O)NC(=O)CNC(=O)[C@H](Cc3ccccc3)NC(=O)[C@H](C(C)C)NC(=O)[C@H](CCCNC(=N)N)NC(=O)[C@H](Cc3ccccc3)NC(=O)[C@H](C(C)C)NC2=O)C[C@H]2O[C@]1(C)n1c3ccccc3c3c4c(c5c6ccccc6n2c5c31)C(=O)NC4` ({Staurosporine-Suc-βAla-βAla-βAla-βAla-βAla-βAla-βAla}-[Dap]VFRVFGD-NH2; lactam 1-8): the Activity in assay [10] was found to be 63%; in assay [11], 98%; in [12], 95%; in assay [13], 5.5%; in assay [14] it was 100%; in assay [15], 100%. Moreover, the Activity in [16] came to 92%.
